From ChEMBL document CHEMBL1124416, “5-(1-piperazinyl)-1H-1,2,4-triazol-3-amines as antihypertensive agents” (1989)

Assays:
Rattus norvegicus [1] = test: Effect on the cardiovascular response to isoproterenol challenge was measured in conscious spontaneously hypertensive rats administered perorally at 50 mg/kg; type: functional, Heart; details: route oral
Rattus norvegicus [2] = test: The antihypertensive activity was assessed by measuring the heart rate in rats when administered at 25 mg/kg; type: functional
Outline: (§1)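 16-week-old male SH rats (Okamoto) were dosed by oral gavage in 3% starch in normal saline (2 mL/kg), plus an oral saline load of 25 mL/kg. They were redosed at 24 h without the saline load. MABP and HR were taken by direct femoral arterial puncture under local anesthesia 4 h after the second dose. HR was rounded to 10 bpm.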

Rattus norvegicus [3] = test: The antihypertensive activity was assessed by measuring the mean arterial blood pressure in rats when administered at 25 mg/kg; type: functional; outline: as §1
Rattus norvegicus [4] = test: Effect on the cardiovascular response to tyramine challenge was measured in conscious spontaneously hypertensive rats administered perorally at 50 mg/kg; type: functional, Heart; details: route oral
Rattus norvegicus [5] = test: Effect on the cardiovascular response to isoproterenol challenge was measured in conscious spontaneously hypertensive rats administered perorally at 1 mL/100g; type: functional, Heart
Rattus norvegicus [6] = test: Effect on the cardiovascular response to epinephrine (2ug/kg, iv) challenge was measured in conscious spontaneously hypertensive rats administered perorally at 50 mg/kg; type: functional, Heart; details: route oral
Outline: (§2)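 Male Okamoto-Aoki SHR, about 350 g, conscious, held supine with elastic tape; tail base locally anesthetized with 2% procaine sc. Control responses were recorded first. Vehicle (10 mL/kg) or compound was then given orally, and challenges were repeated 1 h later. Challenges were a 75° tilt for 30 s and iv agonists (epinephrine 1 or 2 μg/kg). Read-out was change in MABP (mmHg); paired Student's t test.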

Rattus norvegicus [7] = test: Effect on the cardiovascular response to ACH challenge was measured in conscious spontaneously hypertensive rats administered perorally at 8 mL/100 g; type: functional, Heart
Rattus norvegicus [8] = test: Effect on the cardiovascular response to norepinephrine challenge was measured in conscious spontaneously hypertensive rats administered perorally at 8 mL/100 g; type: functional, Heart
Rattus norvegicus [9] = test: Effect on the cardiovascular response to epinephrine (1ug/kg, iv) challenge was measured in conscious spontaneously hypertensive rats administered perorally at 50 mg/kg; type: functional, Heart; details: route oral; outline: as §2
Rattus norvegicus [10] = test: The antihypertensive activity was assessed by measuring the heart rate in rats when administered at 50 mg/kg; type: functional; outline: as §1
Rattus norvegicus [11] = test: Effect on the cardiovascular response to epinephrine (1ug/kg, iv) challenge was measured in conscious spontaneously hypertensive rats administered perorally at 1 mL/100g; type: functional, Heart; outline: as §2
Rattus norvegicus [12] = test: Effect on the cardiovascular response to tilt challenge was measured in conscious spontaneously hypertensive rats administered perorally at 50 mg/kg; type: functional, Heart; details: route oral; outline: as §2
Rattus norvegicus [13] = test: Effect on the […] was measured in conscious spontaneously hypertensive rat administered perorally at 1 mL/100g; type: functional, Heart
Rattus norvegicus [14] = test: Effect on the cardiovascular response to ACH challenge was measured in conscious spontaneously hypertensive rats administered perorally at 50 mg/kg; type: functional, Heart; details: route oral
Rattus norvegicus [15] = test: Effect on the cardiovascular response to DMPP challenge was measured in conscious spontaneously hypertensive administered perorally rats at 1 mL/100g; type: functional, Heart
Rattus norvegicus [16] = test: Effect on the cardiovascular response to tilt challenge was measured in conscious spontaneously hypertensive rats administered perorally at 1 mL/100g; type: functional, Heart; outline: as §2
Rattus norvegicus [17] = test: Effect on the cardiovascular response to epinephrine (2ug/kg, iv) challenge was measured in conscious spontaneously hypertensive rats administered perorally at 1 mL/100g; type: functional, Heart; outline: as §2
Rattus norvegicus [18] = test: Assessment of antihypertensive activity at 100 mg/kg administered perorally by measuring the heart rate in rats; type: functional; details: route oral
Rattus norvegicus [19] = test: Effect on the cardiovascular response to ACH challenge was measured in conscious spontaneously hypertensive rats administered perorally at 1 mL/100g; type: functional, Heart
Rattus norvegicus [20] = test: Effect on the cardiovascular response to tyramine challenge was measured in conscious spontaneously hypertensive rats administered perorally at 8 mL/100 g; type: functional, Heart
Rattus norvegicus [21] = test: Effect on the cardiovascular response to norepinephrine challenge was measured in conscious spontaneously hypertensive rats administered perorally at 1 mL/100g; type: functional, Heart
Rattus norvegicus [22] = test: Effect on the cardiovascular response to angiotensin II challenge was measured in conscious spontaneously hypertensive rats administered perorally at 1 mL/100g; type: functional, Heart
Rattus norvegicus [23] = test: Effect on the cardiovascular response to norepinephrine challenge was measured in conscious spontaneously hypertensive rats administered perorally at 50 mg/kg; type: functional, Heart; details: route oral
Rattus norvegicus [24] = test: Effect on the cardiovascular response to angiotensin II challenge was measured in conscious spontaneously hypertensive rats administered perorally at 8 mL/100 g; type: functional, Heart
Rattus norvegicus [25] = species: Rattus norvegicus; type: functional, Artery; details: dose 100 mg/kg; route oral
Rattus norvegicus [26] = test: The antihypertensive activity was assessed by measuring the mean arterial blood pressure in rats when administered at 50 mg/kg; type: functional; outline: as §1
Rattus norvegicus [27] = test: Effect on the cardiovascular response to angiotensin II challenge was measured in conscious spontaneously hypertensive rats administered perorally at 50 mg/kg; type: functional, Heart; details: route oral
Rattus norvegicus [28] = test: Effect on the cardiovascular response to DMPP challenge was measured in conscious spontaneously hypertensive rats administered perorally at 50 mg/kg; type: functional, Heart; details: route oral
Rattus norvegicus [29] = test: Effect on the cardiovascular response to isoproterenol challenge was measured in conscious spontaneously hypertensive rats administered perorally at 8 mL/100 g; type: functional, Heart

`Nc1n[nH]c(N2CCN(Cc3cccc(Cl)c3)CC2)n1` showed an MABP (Rattus norvegicus [1]) of -46.7 delta mmHg, an HR (Rattus norvegicus [2]) of 440 beats min-1 and an MABP (Rattus norvegicus [3]) of 132 mmHg. For the same compound, the MABP (Rattus norvegicus [4]) was 34.8 delta mmHg, the MABP (Rattus norvegicus [5]) was -38.5 delta mmHg and the MABP (Rattus norvegicus [6]) was 50.7 delta mmHg. For the same compound, the MABP (Rattus norvegicus [7]) was -68.5 delta mmHg, the MABP (Rattus norvegicus [8]) was 47.8 delta mmHg and the MABP (Rattus norvegicus [9]) was 29 delta mmHg. It also gave an HR (Rattus norvegicus [10]) of 440 beats min-1, an MABP (Rattus norvegicus [11]) of 28.8 delta mmHg and an MABP (Rattus norvegicus [12]) of 9.3 delta mmHg. The MABP (Rattus norvegicus [13]) was 34.5 delta mmHg, the MABP (Rattus norvegicus [14]) was -47 delta mmHg and the MABP (Rattus norvegicus [15]) was 52.5 delta mmHg. The MABP (Rattus norvegicus [16]) was 17.3 delta mmHg, the MABP (Rattus norvegicus [17]) was 37.3 delta mmHg and the HR (Rattus norvegicus [18]) was 300 beats min-1. The MABP (Rattus norvegicus [19]) was -54.5 delta mmHg, the MABP (Rattus norvegicus [20]) was 35.3 delta mmHg and the MABP (Rattus norvegicus [21]) was 45.8 delta mmHg. For the same compound, the MABP (Rattus norvegicus [22]) was 49 delta mmHg, the MABP (Rattus norvegicus [23]) was 63 delta mmHg and the MABP (Rattus norvegicus [24]) was 55 delta mmHg. For the same compound, the MABP (Rattus norvegicus [25]) was 89 mmHg, the MABP (Rattus norvegicus [26]) was 113 mmHg and the MABP (Rattus norvegicus [27]) was 70.2 delta mmHg. It also gave an MABP (Rattus norvegicus [28]) of 30.3 delta mmHg and an MABP (Rattus norvegicus [29]) of -49.8 delta mmHg.
